RGS4 block: human RGS4 inhibition | P49798 | HEK293 M3R/RGS4 inducible, Fluo-4 calcium flux; hits give high values; triggered by carbachol at its EC20 | B-score at 10 µM | 310,000 compounds, 0.45% hits;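 active = B-score, a plate-corrected calcium signal, over three deviations above library mean, with baseline fluorescence within five deviations of library mean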;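 note: RGS4 expression induced by doxycycline in cells with stable M3 receptor; B-score is computed from the integrated fluorescence ratio over baseline after carbachol; higher B-score means a larger calcium signal and so more RGS4 inhibition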
Target sequence (P49798 whole entry, looked up): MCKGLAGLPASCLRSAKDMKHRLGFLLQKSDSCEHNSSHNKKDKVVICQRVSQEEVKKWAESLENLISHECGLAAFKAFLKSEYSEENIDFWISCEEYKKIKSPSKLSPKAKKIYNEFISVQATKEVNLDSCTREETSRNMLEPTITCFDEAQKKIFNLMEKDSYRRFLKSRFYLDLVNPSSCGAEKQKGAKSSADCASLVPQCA
MrgX1 antag: antagonists of human MrgX1 receptor; AID 588676; Q96LB2; B-score at 10 µM; MRGX1-HEK293 calcium flux, Fluo-4, BAM8-22 antagonism; hits give low values; 310,000 compounds, 1.3% hits;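 active = calcium-response B-score plate-corrected more than 3 library SD below zero, starting fluorescence within 5 deviations, no agonist response on first addition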;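 note: peak minus trough fluorescence over baseline after final BAM8-22 challenge near maximal dose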
RGS4 act: RGS4 potentiation or activation. HEK293 M3R/inducible RGS4, carbachol calcium flux Fluo4; hits give low values. B-score at 10 µM. 310,000 compounds, 0.92% hits. AID 463111;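 active = B-score of the integrated calcium signal more than 4 SD below the library mean, with starting fluorescence not abnormally high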;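 note: negative B-score means reduced calcium response which marks RGS4 activation or potentiation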
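Reagent: ECmax carbachol challenge; Test system: M3R-expressing HEK293 line, RGS4 induced by doxycycline; Schedule: overnight RGS4 induction, 30 min dye load 37 °C, 20 min compound RT; Detection: calcium dye Fluo4 fluorescence; Read-out: Agonist-evoked peak-minus-minimum fluorescence over baseline, integrated ratio, B score.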
MrgX1 PAM: allosterically activates human MrgX1 receptor signaling. AID 588675. Q96LB2. B-score at 10 µM. MrgX1-HEK293, Fluo-4 calcium flux, FDSS; hits give high values. 310,000 compounds, 0.63% hits;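 active = plate-corrected calcium response at least 3 library SD above typical, normal starting fluorescence, not activating the receptor alone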;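 note: compound read alongside a low EC10 to EC30 dose of BAM8-22 agonist; peak minus trough fluorescence over baseline measured at the second addition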
MrgX1 agonist: activates human MrgX1 receptor signaling | Q96LB2 | 310,000 compounds, 0.44% hits | B-score at 10 µM | AID 588627 | MrgX1-HEK293 cells, Fluo-4 calcium fluorescence, agonist mode; hits give high values;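 active = calcium response B-score plate-corrected fluorescence ratio at least 3 library SD, with starting fluorescence B-score inside 5 SD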
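Test system: HEK293 cells stably expressing human MrgX1 receptor; amount: 15,000 cells per well; doses: compound delivered in addition one of three; times: overnight plating before 1 h dye loading; detection: Fluo-4 NW calcium-flux fluorescence, kinetic read; read-out basis: B-scored fluorescence response ratio; controls: positive and negative controls per plate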
Each line names hits and unclear results; the compound was inactive in the other large screens. Shown are actives, neighbours in structure and some others; about 3.5% of the full set was active somewhere.

COc1ccccc1-c1nc2cc3ccccc3cc2nc1-c1ccccc1	none
Cc1c(NC(=O)C2(c3ccccc3)CCOCC2)c(=O)n(-c2ccccc2)n1C	MrgX1 PAM 6.7
CCCC(C)NC(=O)c1cc(C(=O)OC)cc([N+](=O)[O-])c1 (stereo not drawn)	MrgX1 antag -5.2
C=CC[n+]1c(-c2ccc(Cl)cc2Cl)csc1Nc1c(C)n(C)n(-c2ccccc2)c1=O	MrgX1 agonist 28
COc1ccc([C@@H]2[C@@H](C(=O)C(C)(C)C)N3N=Cc4ccccc4[C@@H]3C23C(=O)OC(C)(C)OC3=O)cc1OC	RGS4 act -7.2
CC(C)c1cc(=O)oc2c3c4c(cc12)CCCN4CCC3	none
CC(O)CNc1nc2ccccc2n1CC(=O)NCC(F)(F)F (stereo not drawn)	none
O=C(CCC1CCCCC1)NCCN1C2=NC[C@H](Cc3ccccc3)N2C[C@H]1Cc1ccc(O)cc1	RGS4 act -7.96
O=C(c1ccc([N+](=O)[O-])s1)N1CCCc2ccccc21	RGS4 act -7.7
CCN1CCN(Cc2c(O)ccc3c2O/C(=C\c2ccc(C)cc2)C3=O)CC1	none
CN(c1ccccc1)c1ccc(/C=C(\CCC(=O)O)c2nc3ccccc3s2)cc1[N+](=O)[O-]	MrgX1 antag -7.4
Cc1ccc2nc(/C(C#N)=C/c3ccc(-c4ccccc4C(=O)O)o3)[nH]c2c1	MrgX1 agonist 33
Cc1cc(OC(=O)c2ccccc2Br)cc(=O)n1C	MrgX1 PAM 10
COC(=O)C1CCN(C(=O)COC(=O)CSc2ccc(C(N)=O)cc2[N+](=O)[O-])CC1	MrgX1 antag -6.36
Cc1sc2ncnc(N3CCC(C(=O)NNC(=O)COc4ccccc4F)CC3)c2c1C	RGS4 act -7.7
COc1ccc(CN(C)CC(=O)N2CCc3ccccc3C2)cc1	none
COCCn1c(SCC#N)nnc1-c1ccc([N+](=O)[O-])cc1	none
Cc1ccc(NC(=O)c2ccc([N+](=O)[O-])o2)c(C)c1	none
Cc1ccc2oc(C(=O)N(C)CCC(O)c3ccccc3)c(C)c2c1 (stereo not drawn)	none
CC(O)[C@H]1CNC(=O)C(=O)N1CCC12CC3CC(CC(C3)C1)C2 (stereo partly drawn)	none
CSc1nc(NCc2ccco2)c2c3c(sc2n1)CN(C)CC3	MrgX1 antag -4.7, RGS4 act -7.7
NC(=O)CC(NC(=O)Cc1cccc2ccccc12)c1ccc(N2CCN(c3ccc(F)cc3)CC2)c([N+](=O)[O-])c1 (stereo not drawn)	none
CC(C)CN=Cc1c(O)c([N+](=O)[O-])cc2oc3c(c12)CCCC3	MrgX1 antag -6.2
CCOc1cc(-c2ccc(N)c(OCC)c2)ccc1N	none
CCS(=O)(=O)C1=NN2C(=N)/C(=C\c3ccc(OS(=O)(=O)c4ccccc4)c(OC)c3)C(=O)N=C2S1	none
O=C(NCCc1ccc(Cl)cc1)c1ccc(CS(=O)Cc2ccccc2Cl)o1 (stereo not drawn)	RGS4 act -8.4
Cc1cc(/C=C(\C#N)c2nc3ccccc3[nH]2)c(C)n1C	none
O=c1oc2ccccc2nc1/C=C(O)/C=C\c1ccccc1	MrgX1 PAM 8.58
O=c1oc2ccccc2cc1-c1csc(NN=C2CCCCC2)n1	RGS4 act -7.5
CCc1ccc(N2CC(O)(c3cccs3)[N+]3=C2SCCC3)cc1 (stereo not drawn)	RGS4 act -7.5
CCS(=O)(=O)C1=NN2C(=N)/C(=C\c3ccc(OC(=O)c4ccco4)cc3)C(=O)N=C2S1	MrgX1 PAM 8.6
Cc1cccc(CN2C(=O)/C(=C\c3ccc(C(=O)NCCCN4CCN(C)CC4)cc3)Oc3ccccc32)c1	none
OCCC#Cc1c(-c2ccsc2)sc2ccccc12	none
CCCc1nc2ccc(NC(=O)c3ccco3)cc2c(=O)n1Cc1ccc(Cl)cc1	MrgX1 antag -6.7
Cc1cc(NS(=O)(=O)c2cn(C)nc2C)no1	none
CCN(CC)CCOC(=O)c1ccc(NC(=O)C2(c3ccccc3)CCCC2)cc1	RGS4 act -7.4
COC(=O)c1cc(OC)c(OC)cc1N=CC1=C(O)CC(C)(C)CC1=O	none
CCN1c2ccccc2NC2C1C(C(C)=O)C(=O)N2c1ccc(Cl)cc1 (stereo not drawn)	MrgX1 antag -5.1
O=[N+]([O-])c1ccc(N2CCN(CC3CCCCC3)CC2)cc1	none
C#CCOCCOCCOCCNc1nc(N2CCN(C(=O)CCCCCCCCCCNC(=O)Cn3cc(CCCCCN)nn3)CC2)nc(N2CCN(C(=O)CCCCCCCCCCNC(=O)Cn3cc(C[C@@H](C)O)nn3)CC2)n1	MrgX1 antag -8.3 (no result: RGS4 block, RGS4 act)
Cc1cc(C)cc(-n2c(C)cc(/C=C3\C(=N)N4N=C(CC(C)C)SC4=NC3=O)c2C)c1	RGS4 act -7.84

From PubChem BioAssay
